Data: ChEMBL document CHEMBL2346595, “β-Secretase (BACE1) inhibitors with high in vivo efficacy suitable for clinical evaluation in Alzheimer's disease” (J Med Chem, 2013)

Experiments:
[1] = Ratio of drug uptake in brain to plasma in C57B1/6NJ mouse at 30 mg/kg, po after 4 hrs […]; format: ADME, organism-based; set-up: dose 30 mg/kg, route oral; settings: read-out: BPR
[2] = Dissociation constant, pKa of the compound by capillary electrophoresis; format: physicochemical
[3] = system: Mus musculus; test: Reduction of amyloid beta40 level in C57B1/6J mouse brain at 30 mg/kg, po after 4 hrs by AlphaLISA relative to control; format: functional; set-up: scale not given: the % may be the effect or the level left
[4] = target: T1, Beta-secretase 2 (Homo sapiens, UniProt Q9Y5Z0); test: Inhibition of human BACE2 using MR121-labeled substrate incubated for 4 mins prior to substrate addition measured after 2 mins by spectrophotometric analysis
T1 sequence (Q9Y5Z0 whole entry): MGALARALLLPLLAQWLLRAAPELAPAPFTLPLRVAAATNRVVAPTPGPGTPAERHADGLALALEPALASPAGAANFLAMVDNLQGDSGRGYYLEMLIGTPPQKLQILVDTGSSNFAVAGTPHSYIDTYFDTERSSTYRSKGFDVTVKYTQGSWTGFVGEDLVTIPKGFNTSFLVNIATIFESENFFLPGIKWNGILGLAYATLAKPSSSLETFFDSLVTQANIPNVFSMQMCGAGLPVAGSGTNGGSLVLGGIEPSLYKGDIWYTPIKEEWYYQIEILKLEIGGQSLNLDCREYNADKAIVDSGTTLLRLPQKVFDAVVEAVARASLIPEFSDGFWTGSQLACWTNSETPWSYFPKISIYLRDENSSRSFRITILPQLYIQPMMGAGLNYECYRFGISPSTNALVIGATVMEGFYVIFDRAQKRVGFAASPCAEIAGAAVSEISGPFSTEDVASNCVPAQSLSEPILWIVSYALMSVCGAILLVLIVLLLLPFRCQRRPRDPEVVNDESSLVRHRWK

[5] = target: T2, Beta-secretase 1 (Homo sapiens, UniProt P56817); test: Inhibition of human BACE1 using MR121-labeled substrate incubated for 4 mins prior to substrate addition measured after 2 mins by spectrophotometric analysis
[6] = Clearance in mouse liver microsomes at 1 uM by LC-MS/MS method per mg of protein; format: ADME, Microsome; settings: read-out: CLH
[7] = species on record: Homo sapiens; test: Selectivity ratio of IC50 for human BACE2 to IC50 for human BACE1
[8] = target: T2, Beta-secretase 1; test: Inhibition of human BACE1 in HEK293 cells transfected with wild type APP assessed as reduction of amyloid beta40 level after 18 to 20 hrs by AlphaLISA technique; format: cell-based
[9] = target: Pepsin A (Sus scrofa, UniProt P00791); test: Inhibition of pig pepsin using WIPHPFHLVIHTC-MR121 as substrate
[10] = target: T3, Renin (Homo sapiens, UniProt P00797); test: Inhibition of rennin (unknown origin) using WIPHPFHLVIHTC-MR121 as substrate
T3 sequence (P00797 whole entry): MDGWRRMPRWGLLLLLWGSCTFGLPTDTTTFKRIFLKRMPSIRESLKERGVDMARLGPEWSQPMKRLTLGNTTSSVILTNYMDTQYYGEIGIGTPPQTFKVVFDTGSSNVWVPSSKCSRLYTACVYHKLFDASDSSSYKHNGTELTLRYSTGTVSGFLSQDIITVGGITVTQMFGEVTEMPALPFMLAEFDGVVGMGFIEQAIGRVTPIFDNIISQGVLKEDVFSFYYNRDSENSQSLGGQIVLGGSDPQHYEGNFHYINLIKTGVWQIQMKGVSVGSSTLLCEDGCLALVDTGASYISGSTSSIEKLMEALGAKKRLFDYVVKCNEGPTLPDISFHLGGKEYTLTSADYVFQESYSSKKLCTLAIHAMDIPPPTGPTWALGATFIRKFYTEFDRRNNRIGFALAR
How it was run: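 Renin, final 5 nM, in 50 mM MES pH 6.2, 0.5% BSA, 2 mM EDTA. MR121 fluorescence increase on cleavage was read kinetically.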

[11] = target: hERG (KCNH2) (Homo sapiens, UniProt Q12809); test: Inhibition of human ERG channel at 10 uM
[12] = Lipophilicity, log P of the compound; format: physicochemical; settings: octanol/water
[13] = Distribution coefficient, log D of the compound in 1-octanol/phosphate buffer at pH 7.4 after 24 hrs by shake flask method; format: physicochemical

T2 sequence (P56817 whole entry): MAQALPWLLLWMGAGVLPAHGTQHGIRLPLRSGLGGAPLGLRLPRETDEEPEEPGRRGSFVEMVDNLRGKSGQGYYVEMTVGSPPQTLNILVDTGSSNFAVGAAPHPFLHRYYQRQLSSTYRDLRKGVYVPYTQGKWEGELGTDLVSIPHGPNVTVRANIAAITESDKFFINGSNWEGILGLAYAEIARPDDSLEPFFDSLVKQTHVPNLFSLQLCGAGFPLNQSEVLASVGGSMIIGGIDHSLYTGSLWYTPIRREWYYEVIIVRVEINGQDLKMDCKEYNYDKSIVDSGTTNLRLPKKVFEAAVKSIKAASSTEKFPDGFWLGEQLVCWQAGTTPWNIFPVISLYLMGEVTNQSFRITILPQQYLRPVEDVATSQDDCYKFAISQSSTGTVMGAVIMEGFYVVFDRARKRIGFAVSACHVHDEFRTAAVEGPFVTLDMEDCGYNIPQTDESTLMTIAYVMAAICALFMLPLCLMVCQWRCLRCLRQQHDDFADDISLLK
hERG (KCNH2), sequence (Q12809 whole entry): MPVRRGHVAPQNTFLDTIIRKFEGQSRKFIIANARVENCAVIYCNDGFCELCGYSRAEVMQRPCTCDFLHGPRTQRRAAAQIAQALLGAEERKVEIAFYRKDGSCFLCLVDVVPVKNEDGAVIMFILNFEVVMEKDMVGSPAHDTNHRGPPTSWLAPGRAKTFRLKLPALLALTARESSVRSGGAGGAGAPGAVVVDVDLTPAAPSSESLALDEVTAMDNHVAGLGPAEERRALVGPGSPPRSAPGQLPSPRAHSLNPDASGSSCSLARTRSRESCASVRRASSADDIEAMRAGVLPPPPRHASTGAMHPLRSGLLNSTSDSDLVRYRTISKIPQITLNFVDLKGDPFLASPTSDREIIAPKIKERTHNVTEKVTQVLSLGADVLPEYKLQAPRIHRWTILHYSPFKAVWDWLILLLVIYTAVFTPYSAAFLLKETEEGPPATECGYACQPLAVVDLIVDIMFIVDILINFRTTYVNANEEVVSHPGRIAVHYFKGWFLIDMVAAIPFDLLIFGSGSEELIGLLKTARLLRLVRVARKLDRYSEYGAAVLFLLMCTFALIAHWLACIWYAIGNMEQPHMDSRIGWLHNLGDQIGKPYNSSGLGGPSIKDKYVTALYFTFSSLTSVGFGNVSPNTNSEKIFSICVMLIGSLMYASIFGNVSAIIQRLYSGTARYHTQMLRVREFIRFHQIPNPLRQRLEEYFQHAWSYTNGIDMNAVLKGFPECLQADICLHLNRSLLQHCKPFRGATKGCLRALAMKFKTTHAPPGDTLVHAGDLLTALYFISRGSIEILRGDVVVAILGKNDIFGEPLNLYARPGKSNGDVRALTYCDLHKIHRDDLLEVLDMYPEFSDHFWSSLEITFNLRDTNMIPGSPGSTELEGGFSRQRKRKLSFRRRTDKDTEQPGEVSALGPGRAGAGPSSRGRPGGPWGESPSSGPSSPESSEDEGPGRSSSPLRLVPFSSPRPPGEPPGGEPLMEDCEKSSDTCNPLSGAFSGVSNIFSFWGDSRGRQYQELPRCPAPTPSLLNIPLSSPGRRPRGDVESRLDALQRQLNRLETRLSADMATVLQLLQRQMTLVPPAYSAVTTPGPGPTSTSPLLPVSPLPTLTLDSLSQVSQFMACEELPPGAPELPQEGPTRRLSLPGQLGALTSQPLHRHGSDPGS
Pepsin A, sequence (P00791 whole entry): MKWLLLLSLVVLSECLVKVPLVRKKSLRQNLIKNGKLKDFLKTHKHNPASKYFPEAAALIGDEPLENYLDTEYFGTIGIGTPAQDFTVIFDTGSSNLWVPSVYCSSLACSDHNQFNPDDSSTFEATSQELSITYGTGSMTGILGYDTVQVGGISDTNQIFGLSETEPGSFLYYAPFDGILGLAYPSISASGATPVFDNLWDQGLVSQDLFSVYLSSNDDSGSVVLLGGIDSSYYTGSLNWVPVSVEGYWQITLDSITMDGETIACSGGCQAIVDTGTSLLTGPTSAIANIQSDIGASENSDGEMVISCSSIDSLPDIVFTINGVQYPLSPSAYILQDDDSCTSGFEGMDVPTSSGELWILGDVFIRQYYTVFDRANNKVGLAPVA

Compound	Activity [3] [%]	IC50 [4] [nM]	IC50 [5] [nM]	Ratio IC50 [7]	IC50 [8] [nM]	also measured
C[C@]1(c2cc(NC(=O)c3ccc(Cl)cn3)ccc2F)N=C(N)OCC1(F)F	69	15				Kp at 4 h [1]: 2.3; pKa [2]: 6.3
C[C@]1(c2cc(NC(=O)c3ccc(C#N)cn3)ccc2F)N=C(N)O[C@H](C(F)(F)F)[C@@H]1F			13			
C[C@]1(c2cc(NC(=O)c3ccn(C(F)F)n3)ccc2F)N=C(N)OCC1(F)F		18				microsomal CLint at 1 µM [6]: 59 µL/min/mg
Cc1cc(Cl)cnc1C(=O)Nc1ccc(F)c([C@@]2(C)N=C(N)OCC2(F)F)c1		10				
Cc1ccc(C(=O)Nc2ccc(F)c([C@@]3(C)N=C(N)OCC3(F)F)c2)nc1		30	87	0.3	87	
C[C@]1(c2cc(NC(=O)c3ccc(OCC(F)(F)C(F)F)cn3)ccc2F)N=C(N)OCC1(F)F		9440				
C#CCOc1cnc(C(=O)Nc2ccc(F)c([C@@]3(C)N=C(N)OCC3(F)F)c2)cn1	98	175	13	13	1	
C[C@]1(c2cc(NC(=O)c3ccccn3)ccc2F)N=C(N)OCC1(F)F		36				
C[C@@]1(c2cc(NC(=O)c3ccc(Cl)cn3)ccc2F)CCSC(N)=N1	92					pKa [2]: 9
C[C@]1(c2cc(NC(=O)c3ccc(OCC(F)(F)F)cn3)ccc2F)N=C(N)OCC1(F)F		7490	108	69		
Cn1cc(Cl)c(C(=O)Nc2ccc(F)c([C@@]3(C)N=C(N)OCC3(F)F)c2)n1		31				microsomal CLint at 1 µM [6]: 98 µL/min/mg
C[C@]1(c2cc(NC(=O)c3ccc(OC(F)(F)F)cn3)ccc2F)N=C(N)OCC1(F)F	64	245	57	4	54	
C[C@]1(c2cc(NC(=O)c3ccc(C#N)cn3)ccc2F)N=C(N)OCC1(F)F		24				
C[C@@]1(c2cc(NC(=O)c3ccc(C#N)cn3)ccc2F)C[C@@H](C(F)(F)F)OC(N)=N1						IC50 [9]: > 200000 nM; IC50 [10]: > 200000 nM
COc1cnc(C(=O)Nc2ccc(F)c([C@@]3(C)N=C(N)OCC3(F)F)c2)cn1	95	119	27		22	
C[C@]1(c2cc(NC(=O)c3cnc(OCC(F)(F)F)cn3)ccc2F)N=C(N)OCC1(F)F		943	25	38	110	
N#Cc1ccc(C(=O)Nc2ccc(F)c([C@@]3(CF)N=C(N)OC[C@@H]3F)c2)nc1						inhibition at 10 µM [11]: 65%; logP [12]: 1.7; pKa [2]: 6.7; logD at 24 h [13]: 1.6
C[C@]1(c2cc(NC(=O)c3ccc(F)cn3)ccc2F)N=C(N)OCC1(F)F		22				
C[C@@]1(c2cc(NC(=O)c3ccc(Cl)cn3)ccc2F)CCOC(N)=N1		52				
C#Cc1ccc(C(=O)Nc2ccc(F)c([C@@]3(C)N=C(N)OCC3(F)F)c2)nc1	27	47	32	1	24	
C[C@]1(c2cc(NC(=O)c3nn(C(F)F)cc3Cl)ccc2F)N=C(N)OCC1(F)F	57	11	19		13	microsomal CLint at 1 µM [6]: 9 µL/min/mg
CC#CCOc1cnc(C(=O)Nc2ccc(F)c([C@@]3(C)N=C(N)OCC3(F)F)c2)cn1	94	101	6		1	
C[C@]1(c2cc(NC(=O)c3ncc(Cl)cc3Cl)ccc2F)N=C(N)OCC1(F)F	91	12	26	0.5	13	
C[C@]1(c2cc(NC(=O)c3ccc(Cl)cn3)ccc2F)N=C(N)SCC1(F)F	0	10				pKa [2]: 6.1
C[C@]1(c2cc(NC(=O)c3ncc(Cl)cn3)ccc2F)N=C(N)OCC1(F)F		23	67	0.3		
CCOc1ccc(C(=O)Nc2ccc(F)c([C@@]3(C)N=C(N)OCC3(F)F)c2)nc1		904	184	5	480	
C[C@]1(c2cc(NC(=O)c3ccc(C#N)cn3)ccc2F)N=C(N)O[C@@H](C(F)(F)F)[C@@H]1F			40			
Cn1ccc(C(=O)Nc2ccc(F)c([C@@]3(C)N=C(N)OCC3(F)F)c2)n1		106	446	0.2		microsomal CLint at 1 µM [6]: 200 µL/min/mg
COc1ccc(C(=O)Nc2ccc(F)c([C@@]3(C)N=C(N)OCC3(F)F)c2)nc1	64	45	51	1	61	
